Measurements as given in ChEMBL document CHEMBL1138379, “Syntheses of F-18 labeled fluoroalkyltyrosine derivatives and their biological evaluation in rat bearing 9L tumor” (Bioorg Med Chem Lett, 2007).

Columns and labels:
Blood = assay: Biodistribution in blood of Fisher 344 rat bearing 9L tumor after 60 mins; format: ADME, organism-based; settings: in vivo, 1 h
Outline: (§1)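 9L tumor cells (5 × 10^6) inoculated into Fisher 344 rats, used 14-18 days later. Rats anesthetized with ethyl ether, given ~3.7 MBq [18F] tracer in 100 µL PBS via tail vein, sacrificed with ether at set times (10-120 min). Tissues dissected, weighed and gamma-counted. Values are %ID/g, mean ± SD, n = 4. Ratios taken from tissue uptake.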

Lung = assay: Biodistribution in lung of Fisher 344 rat bearing 9L tumor after 30 mins; format: ADME, organism-based; settings: in vivo, 0.5 h; outline: as §1
Femur = assay: Biodistribution in femur of Fisher 344 rat bearing 9L tumor after 60 mins; format: ADME, organism-based; settings: in vivo, 1 h; outline: as §1
[1] = Ratio of biodistribution in tumor to brain in Fisher 344 rat bearing 9L tumor after 60 mins; format: ADME, organism-based; settings: in vivo, 1 h; outline: as §1
[2] = Partition coefficient, log P of the compound; format: physicochemical; settings: octanol/water
Outline: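 Shake-flask partition between 2.0 mL 1-octanol and 2.0 mL water. 10 µL of HPLC-purified radiotracer added, mixed 2 min at room temperature. Radioactivity counted in 300 µL of each phase to give log P.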

Row | Drug uptake (Blood) [% ID/g] | Drug uptake (Lung) [% ID/g] | Drug uptake (Femur) [% ID/g] | Ratio [1] | logP [2] | Compound
1 | 0.24 | 0.34 | 0.18 | 2.6 | -0.29 | COc1ccc(CC(N)C(=O)O)cc1CCC[18F] (stereo not given)
2 | 0.25 | 0.37 | 0.22 | 1.9 | -0.75 | COc1ccc(CC(N)C(=O)O)cc1CC[18F] (stereo not given)
3 | 0.06 | 0.12 | 0.76 | 2.92 | -1.37 | NC(Cc1ccc(O)c(CC[18F])c1)C(=O)O (stereo not given)
4 | 0.64 | 0.78 | 1.45 | 4.05 | -1.07 | NC(Cc1ccc(O)c(CCC[18F])c1)C(=O)O (stereo not given)
